One data set deals with LNCaP. Briefly: Cytotoxicity against human LNCAP cells after 24 hrs by MTT assay. The class given is functional, cell-based. (Formazan colour is commonly taken as a measure of viable cells.)
The subject of the next data set is PC-3. The data set is described as follows: Cytotoxicity against human PC3 cells after 24 hrs by MTT assay. The format is functional, cell-based. The note with it: PC-3, 24 h.
The next data set concerns DU-145. Briefly: Cytotoxicity against human DU145 cells after 24 hrs by MTT assay. As to conditions: DU-145, 24 h. The format is functional, cell-based.
Data set [1] deals with Rattus norvegicus. The data set is described as follows: Anti-androgenic activity in citral-induced prostatic hyperplasia Sprague-Dawley rat model assessed as prostate weight at 10 mg/kg, po administered once daily coadministered with citral for 21 days measured 24 hrs last post dose (reference value: 100%). The format is functional. In a few lines: (§1)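 Adult male Sprague-Dawley rats (250-280 g, n = 5), citral 100 mg/kg orally once daily for 28 days. From day 8, compound or flutamide at 10 mg/kg orally once daily for the remaining 21 days. Prostate weight is expressed relative to the citral group (100%). Prostates fixed in 10% formalin; 5 μ sections stained with H&E, examined by light microscopy.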

In data set [2] the test system is Rattus norvegicus. The data set is described as follows: Toxicity in citral-induced prostatic hyperplasia Sprague-Dawley rat model assessed as effect on seminal vesicle weight at 10 mg/kg, po administered once daily coadministered with citral for 21 days measured 24 hrs last post dose. The format is organism-based. The note with it: in vivo.
Data set [3] has as its system Rattus norvegicus. Briefly: Toxicity in citral-induced prostatic hyperplasia Sprague-Dawley rat model assessed as effect on testis weight at 10 mg/kg, po administered once daily coadministered with citral for 21 days measured 24 hrs last post dose. The format is organism-based. The note with it: in vivo.
For data set [4], the system named is Rattus norvegicus. The data set is described as follows: Anti-androgenic activity in citral-induced prostatic hyperplasia Sprague-Dawley rat model assessed increase in distinction between stromal and acinar compartments at 10 mg/kg, po administered once daily coadministered with citral for 21 days measured 24 hrs last post dose by hematoxyline and eosin stainig based light microscopic analysis. The class given is functional, organism-based. In outline: as §1

For the next data set, the system named is Mus musculus. Briefly: Toxicity in Swiss albino mouse assessed as latency time to fall at 20 mg/kg, po measured at 1 hr interval for 4 hrs by rotarod test. The format is organism-based. As to conditions: in vivo. In outline:
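Mice trained on the rotarod (5 to 10 rpm), 2 min trials, 3 per day for two days. On day 3, tested before oral dosing and at 1, 2, 3 and 4 h after, recording latency to fall.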
On the technique in general: In the rotarod test animals must keep their balance on a rotating rod.

Data set [5] is described as follows: AUClast in Sprague-Dawley rat serum at 10 mg/kg, iv administered as single dose by LC-MS/MS analysis. On the set-up: dose 10 mg/kg, route intravenous, time 0 - last. The format is ADME, organism-based. In a few lines:
(§2)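 Male Sprague Dawley rats (250 ± 25 g), fasted overnight (12-16 h), n = 3 per time point; single 10 mg/kg dose orally by feeding needle, or iv from DMSO solution. Serum, prostate and hypothalamus collected up to 48 h post oral dose; hypothalamus from three rats pooled. LC-MS/MS (MRM, phenacetin internal standard), linear 5-400 ng/mL; noncompartmental and compartmental analysis.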

Data set [6] is described as follows: Half life in Sprague-Dawley rat serum at 10 mg/kg, iv administered as single dose by LC-MS/MS analysis. The class given is ADME, organism-based. In a few lines:
as §2

Data set [7] can be described thus: Clearance in Sprague-Dawley rat serum at 10 mg/kg, iv administered as single dose by LC-MS/MS analysis. The format is ADME, organism-based. In outline: as §2
Data set [8] is described as follows: Cmax in Sprague-Dawley rat serum at 10 mg/kg, po administered as single dose by LC-MS/MS analysis. The class given is ADME, organism-based. Details: dose 10 mg/kg, route oral. In a few lines: as §2
The nature of data set [9]: Tmax in Sprague-Dawley rat serum at 10 mg/kg, po administered as single dose by LC-MS/MS analysis. The class given is ADME, organism-based. In outline: as §2
The nature of data set [10]: Clearance in Sprague-Dawley rat serum at 10 mg/kg, po administered as single dose by LC-MS/MS analysis. The format is ADME, organism-based. In a few lines:
as §2

In another data set the test system is Serum. The data set is described as follows: Volume of distribution at steady state in Sprague-Dawley rat serum at 10 mg/kg, po administered as single dose by LC-MS/MS analysis. The format is ADME, organism-based. As to conditions: in vivo. In a few lines: as §2
Data set [11] can be described thus: AUClast in Sprague-Dawley rat prostate at 10 mg/kg, po administered as single dose by LC-MS/MS analysis. The format is ADME, organism-based, Prostate gland. As to conditions: in vivo. In outline: as §2
A short description of data set [12]: Half life in Sprague-Dawley rat prostate at 10 mg/kg, po administered as single dose by LC-MS/MS analysis. The class given is ADME, organism-based, Prostate gland. In a few lines:
as §2

Data set [13] in a line: Clearance in Sprague-Dawley rat prostate at 10 mg/kg, po administered as single dose by LC-MS/MS analysis. The class given is ADME, organism-based, Prostate gland. As to conditions: in vivo. In a few lines:
as §2

Data set [14] is described as follows: Tmax in Sprague-Dawley rat hypothalamus at 10 mg/kg, po administered as single dose by LC-MS/MS analysis. The class given is ADME, organism-based. In a few lines: as §2
The subject of data set [15] is Hypothalamus. The data set is described as follows: AUClast in Sprague-Dawley rat hypothalamus at 10 mg/kg, po administered as single dose by LC-MS/MS analysis. As to conditions: in vivo. The format is ADME, organism-based. In a few lines:
as §2

Data set [16] is described as follows: Half life in Sprague-Dawley rat hypothalamus at 10 mg/kg, po administered as single dose by LC-MS/MS analysis. The format is ADME, organism-based. In a few lines: as §2
The subject of data set [17] is Hypothalamus. Briefly: Volume of distribution at steady state in Sprague-Dawley rat hypothalamus at 10 mg/kg, po administered as single dose by LC-MS/MS analysis. The class given is ADME, organism-based. The note with it: in vivo. In outline:
as §2

Data set [18] is described as follows: Ratio of drug level in hypothalamus to serum in Sprague-Dawley rat at 10 mg/kg, po administered as single dose by LC-MS/MS analysis. The class given is ADME, organism-based. In outline:
as §2

The structures appear in SMILES notation. The source made the active and inactive calls.

In general, EC50 refers to the concentration giving half of the maximal effect. Broadly, the AUC(0-t) is exposure summed from dosing to a finite time, without extrapolation to infinity. As a reminder, the half-life is the time needed for the level to fall by half in the phase considered. Read a high half-life as slow loss. Usually clearance stands for the rate of elimination divided by the concentration. Read a high clearance as efficient removal. A word on the Cmax: it is the maximum level reached in the sampled fluid or tissue. A word on the Tmax: it is the time from dosing to the highest level. Usually CL/F stands for the apparent clearance, not corrected for the fraction that reaches the circulation. One may read the Kp as the ratio of the level in a tissue or fluid to that in plasma or blood. Take `c1ccc(N2CCN(CCCN3CCN(c4ccccn4)CC3)CC2)nc1`: the values for the concentration for a half-maximal effect (EC50) in the data set with LNCaP, in the data set with PC-3 and in the data set with DU-145 were 15.6 µM, over 80 µM and over 80 µM, respectively. The figures for the Activity with Rattus norvegicus [1], with Rattus norvegicus [2] and in the data set on Rattus norvegicus [3] were 53.8%, “Non-Toxic” and “Non-Toxic”, respectively. In the data set on Rattus norvegicus [4], the result was Active. Further, the Time with Mus musculus worked out at 120 s. In [5], this molecule registered an exposure AUC(0-t) of 2500 ng·h/mL. For the same molecule, the figures for the half-life in data set [6], in data set [12] and in data set [16] were 5.2 h, 155 h and 129 h, respectively. In [7], this molecule had a clearance of 68.3 mL/min/kg. The same molecule displayed a Cmax in [8] of 329 ng/mL. The Tmax in data set [9] and in data set [14] was 1 h in each case. In addition, the apparent clearance CL/F in data set [10] is 65 mL/min/kg. Moreover, the results for the Vdss in the data set on Serum and in the data set on Hypothalamus [17] were 23.7 L/kg and 6.6 g/kg, respectively. For the same molecule, the AUClast is 10.7 µg·h/g in [11] and 4.2 µg·h/g in the data set on Hypothalamus [15]. For the same molecule, the CL in [13] came out at 0.3 g/h/kg. In data set [18], the Kp was 4.6.

The values above are taken from ChEMBL document CHEMBL4024713, “Novel aryl piperazines for alleviation of 'andropause' associated prostatic disorders and depression” (Eur J Med Chem, 2017).
